This passage reports IC50 and Ratio results from ChEMBL document CHEMBL1135831, “Expansion of structure-activity studies of piperidine analogues of 1-[2-(diphenylmethoxy)ethyl]-4-(3-phenylpropyl)piperazine (GBR 12935) compounds by altering substitutions in the N-benzyl moiety and behavioral pharmacology of selected molecules” (J Med Chem, 2002).

The target of test [1] is Sodium-dependent dopamine transporter (Rattus norvegicus, UniProt P23977). The experiment in a line: Inhibition of 3[H] WIN-35 428 binding to Dopamine transporter (DAT).
In test [2] the target is Monoamine transporters; serotonin & dopamine (Rattus norvegicus) (UniProt P31652+P23977). As to the kind of experiment: Relative binding to serotonin and dopamine transporters. It is filed as protein assay. The essentials: (§1)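 Ratio of radioligand binding values: SERT ([³H]citalopram) or NET ([³H]nisoxetine) over DAT ([³H]WIN 35,428). Binding 0–4 °C, 2 h (DAT, SERT) or 3 h (NET), final Na⁺ 30 mM (DAT, SERT) or 225 mM (NET); each value from three independent experiments in triplicate.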

The target of test [3] is Sodium-dependent serotonin transporter (Rattus norvegicus, UniProt P31652). As to the kind of experiment: Inhibition of [3H]- citalopram binding to Serotonin transporter.
Test [4] addresses Norepinephrine transporter (Rattus norvegicus, UniProt Q9WTR4). As to the kind of experiment: Inhibition of [3H]- […] binding to Norepinephrine transporter.
Test [5] has as its target Monoamine transporters; Norepininephrine & dopamine (Rattus norvegicus) (UniProt P23977+Q9WTR4). The experiment in a line: Selectivity ratio against dopamine and norepinephrine transporter binding. It counts as protein assay. Put shortly:
as §1

For test [6], the species on record is Rattus norvegicus. The experiment in a line: Inhibition of [3H]- DA (Dopamine) uptake in rat striatal synaptosomes. It counts as functional. To be noted: Brain.
Test [7] in a line: Selectivity ratio 3[H]DA uptake /DAT binding.
The species named for test [8] is Rattus norvegicus. The experiment in a line: Concentration causing 50% Inhibition of [3H]- DA (Dopamine) uptake in rat striatal synaptosomes. It is filed as functional. Particulars: Brain.

Chain of Sodium-dependent dopamine transporter (P23977 whole entry): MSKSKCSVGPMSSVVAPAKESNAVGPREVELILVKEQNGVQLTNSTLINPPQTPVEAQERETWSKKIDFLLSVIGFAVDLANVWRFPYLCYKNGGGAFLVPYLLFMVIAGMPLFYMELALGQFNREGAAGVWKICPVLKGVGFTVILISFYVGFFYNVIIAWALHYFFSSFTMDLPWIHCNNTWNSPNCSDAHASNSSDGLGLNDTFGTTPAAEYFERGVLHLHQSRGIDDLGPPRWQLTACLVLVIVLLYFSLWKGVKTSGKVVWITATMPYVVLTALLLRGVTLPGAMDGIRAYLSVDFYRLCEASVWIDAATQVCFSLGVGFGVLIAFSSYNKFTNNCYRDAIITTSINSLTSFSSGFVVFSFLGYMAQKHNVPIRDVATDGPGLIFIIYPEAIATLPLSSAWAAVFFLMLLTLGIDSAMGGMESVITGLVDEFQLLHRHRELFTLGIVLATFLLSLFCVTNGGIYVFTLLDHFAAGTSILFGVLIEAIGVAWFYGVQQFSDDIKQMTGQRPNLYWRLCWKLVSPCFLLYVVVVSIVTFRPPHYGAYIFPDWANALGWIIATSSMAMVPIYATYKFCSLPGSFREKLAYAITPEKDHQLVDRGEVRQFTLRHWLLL
Chain of Monoamine transporters; serotonin & dopamine (Rattus norvegicus) (P23977 whole entry, looked up): as the sequence (P23977 whole entry) above
Chain of Monoamine transporters; serotonin & dopamine (Rattus norvegicus) (P31652 whole entry, looked up): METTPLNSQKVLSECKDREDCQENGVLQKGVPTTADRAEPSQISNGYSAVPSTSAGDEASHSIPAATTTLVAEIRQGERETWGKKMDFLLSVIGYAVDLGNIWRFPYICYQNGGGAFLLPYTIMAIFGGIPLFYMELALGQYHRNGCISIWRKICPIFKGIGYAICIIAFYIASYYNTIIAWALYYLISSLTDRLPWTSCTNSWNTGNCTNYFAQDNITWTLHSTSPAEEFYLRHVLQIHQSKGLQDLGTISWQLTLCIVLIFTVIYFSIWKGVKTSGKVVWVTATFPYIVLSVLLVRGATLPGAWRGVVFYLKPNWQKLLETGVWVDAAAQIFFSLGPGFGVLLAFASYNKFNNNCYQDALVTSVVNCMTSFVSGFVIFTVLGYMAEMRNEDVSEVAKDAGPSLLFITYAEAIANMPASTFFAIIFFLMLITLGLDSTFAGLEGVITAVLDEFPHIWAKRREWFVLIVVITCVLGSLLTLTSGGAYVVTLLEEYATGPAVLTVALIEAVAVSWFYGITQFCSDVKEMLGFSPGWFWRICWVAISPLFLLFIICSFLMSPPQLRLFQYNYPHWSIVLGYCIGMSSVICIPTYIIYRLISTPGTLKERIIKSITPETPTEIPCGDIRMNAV
Chain of Sodium-dependent serotonin transporter (P31652 whole entry): as the sequence (P31652 whole entry, looked up) above
Chain of Norepinephrine transporter (Q9WTR4 whole entry): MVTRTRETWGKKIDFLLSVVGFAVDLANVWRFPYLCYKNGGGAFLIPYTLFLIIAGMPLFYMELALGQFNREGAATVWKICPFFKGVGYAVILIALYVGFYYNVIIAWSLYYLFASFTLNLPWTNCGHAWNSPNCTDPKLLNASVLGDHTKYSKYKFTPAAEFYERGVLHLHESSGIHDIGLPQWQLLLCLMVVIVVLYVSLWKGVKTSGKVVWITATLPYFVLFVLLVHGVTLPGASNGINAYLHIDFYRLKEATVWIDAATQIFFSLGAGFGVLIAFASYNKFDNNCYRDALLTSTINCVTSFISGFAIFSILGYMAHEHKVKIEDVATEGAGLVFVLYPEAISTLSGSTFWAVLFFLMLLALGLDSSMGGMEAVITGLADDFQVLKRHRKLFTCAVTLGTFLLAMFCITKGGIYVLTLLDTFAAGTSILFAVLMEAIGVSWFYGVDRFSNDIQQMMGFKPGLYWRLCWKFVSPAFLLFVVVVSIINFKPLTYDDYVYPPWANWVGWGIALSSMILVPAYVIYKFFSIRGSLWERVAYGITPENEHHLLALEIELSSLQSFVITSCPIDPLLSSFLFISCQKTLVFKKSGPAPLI

Usually IC50 stands for the concentration that gives 50% inhibition. High values mean a need for much substance, low ones inhibition by little substance. Regarding `Oc1ccc(CN2CCC(CCOC(c3ccccc3)c3ccccc3)CC2)cc1`, the IC50 in test [1] stood at 240 nM; in test [3], 4330 nM; in test [4], 3340 nM. For the same molecule, the values for the Ratio in test [2] and in test [5] were 18 and 14, respectively.
For `CC#Cc1ccc(CN2CCC(CCOC(c3ccccc3)c3ccccc3)CC2)cc1` the same measures were 65.1 nM, 2410 nM, 1170 nM, 37 and 18.
Turning to `COc1cccc(CN2CCC(CCOC(c3ccccc3)c3ccccc3)CC2)c1`, the values for the 50% inhibitory concentration (IC50) (in the test filed under Rattus norvegicus [6]; in test [3]; in test [4]) were 6.68 nM, 1080 nM and 472 nM, respectively. Further, the results for the Ratio in test [2], in test [5] and in test [7] were 55, 24 and 0.34, respectively.
`C=Cc1ccc(CN2CCC(CCOC(c3ccccc3)c3ccccc3)CC2)cc1`: the IC50 in test [1] came to 2.96 nM; in the test listed under Rattus norvegicus [8], 1.08 nM; in test [3], 1470 nM; in test [4] it was 715 nM. In addition, the figures for the Ratio in test [2], in test [5] and in test [7] were 500, 240 and 0.36, respectively.
On to `C#Cc1ccc(CN2CCC(CCOC(c3ccccc3)c3ccccc3)CC2)cc1`, for which the IC50 is 4.1 nM in test [1], 4.81 nM in the test listed under Rattus norvegicus [8], 1040 nM in test [3] and 760 nM in test [4]. For the same molecule, the values for the Ratio in test [2], in test [5] and in test [7] were 250, 180 and 1.2, respectively.
On to `Ic1ccc(CN2CCC(CCOC(c3ccccc3)c3ccccc3)CC2)cc1`, for which the values for the IC50 (in the test filed under Rattus norvegicus [8]; in test [4]) were 2.01 nM and 1150 nM, respectively. Also, the Ratio in test [2] came to 3040; in test [5], 1200; in test [7], 2.1.
Regarding `Oc1cccc(CN2CCC(CCOC(c3ccccc3)c3ccccc3)CC2)c1`, the 50% inhibitory concentration (IC50) in the test listed under Rattus norvegicus [6] turned out to be 10.4 nM; in test [4], 678 nM. Further, the Ratio in test [2] worked out at 69; in test [5] it was 47; in test [7], 0.72.
Consider `C=C(C)c1ccc(CN2CCC(CCOC(c3ccccc3)c3ccccc3)CC2)cc1`, for which the IC50 in test [1] turned out to be 11.6 nM; in the test filed under Rattus norvegicus [8], 3.1 nM; in test [3], 1030 nM; in test [4] it was 832 nM. For the same molecule, the values for the Ratio in test [2], in test [5] and in test [7] were 88, 72 and 0.26, respectively.
For `COC(=O)c1ccc(CN2CCC(CCOC(c3ccccc3)c3ccccc3)CC2)cc1`, the results for the IC50 (in test [1]; in the test listed under Rattus norvegicus [8]; in test [3]) were 8.23 nM, 1.94 nM and 924 nM, respectively. The Ratio in test [2] was found to be 110; in test [7], 0.23.
